Inconclusive results are not listed.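 How the source made its calls, unless noted: active means cell viability at or below a set limit in both duplicate runs, the limit being the all-compound median minus 4 SD (cut at about 23% in these data, passing the limit was not always enough); inconclusive means no clear call, values can overlap the other calls; inactive means the rest.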
What was measured:
[1] = OD615 S. cerevisiae growth inhibition, permissive medium, pilot counter-assay, permissive growth control for S. cerevisiae lifespan shortening project (AID 705;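 active means growth inhibition above 25% in both replicates, a cutoff set 3 SD above the mean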); details: OD615, 24 h, at 10 µM, stronger effect = higher value
Procedure, shortened: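 assay system = Saccharomyces cerevisiae strain carrying genetically modified DeaD replicative-lifespan system | technique = absorbance (optical density) at 615 nm | buffer or medium = permissive raffinose/galactose medium | timing = cells pre-grown 4 h, then 24 h compound exposure, 30 °C humidified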

[2] = Restrictive medium S. cerevisiae growth inhibition, OD615, pilot screen of yeast lifespan reduction project, restrictive growth control (AID 706;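 active means growth inhibition above a set limit, 3 SD over mean compound inhibition, in both replicates, cut at about 43% in these data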;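 further: modified DeaD lifespan yeast strain shifted to restrictive glucose medium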); details: OD615, 48 h, at 10 µM, stronger effect = higher value
Procedure, shortened: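 System: modified S. cerevisiae. Buffer or medium: CSMM-D glucose medium. Incubation: 4 h pre-growth plus 48 h compound exposure, 30 °C. Detection: absorbance (optical density) measured at 615 nm.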

[3] = viability gain of MRP-1-high H69AR cells under doxorubicin, pilot screen, MRP-1 activator project, CellTiter-Glo, duplicate (AID 807;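 active means viability increase at or above a cutoff of the median across tested compounds plus 3 SD, cut at about 8.5% in these data, passing the limit was not always enough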;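 further: compound pretreatment 18-22 h then 72 h combined with doxorubicin; 0% = doxorubicin alone and 100% = vehicle without doxorubicin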); details: H69AR viability with doxorubicin, CellTiter-Glo luminescence; at 10 µM; stronger effect = higher value
[4] = growth suppression of beta-catenin knockout HCT116, pilot screen, human colon tumor cells (AID 823); details: CellTiter-Glo, 60 h, at 10 µM, stronger effect = lower value;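 further: 0% = wells killed by 20 µM Hyamine and 100% = untreated DMSO cell wells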
[5] = growth suppression of PTEN-deleted HCT116, pilot screen, cell-based, HCT116 clonal line, CellTiter-Glo (AID 824;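 active means viability at or below 27.92% in each of two runs, the all-compound median minus 4 SD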;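 further: 0% = 20 µM Hyamine control and 100% = vehicle cell control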); details: 60 h, at 10 µM, stronger effect = lower value
[6] = inhibitors of the yeast RAM network, pilot screen, dse1pr::URA3 reporter, 5-FOA selection (AID 869;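 active means inhibition over a set limit, the all-compound mean plus 3 SD, in both replicate runs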;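 further: 0% = DMSO wells with no growth and 100% = 10 µM 1-NA-PP1 with full growth; RAM network block rescues cells from 5-FOA so hits raise OD615 growth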); details: S. cerevisiae dse1pr::URA3 5-FOA growth, OD615, 2 d; at 10 µM; stronger effect = higher value; strain carries analog-sensitive mutant Cbk1 kinase
[7] = RAM signaling pathway blockade in yeast – S. cerevisiae, Pdr1DBD-CYC8 efflux-inhibited sensitized strain, primary screen (AID 1298;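 active means RAM network inhibition above 8.4% in each of two replicates, 3 SD over the compound average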;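 further: 0% = DMSO untreated cells without growth and 100% = 10 µM 1-NA-PP1 full growth; higher means more yeast growth rescued from 5-FOA killing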); details: S. cerevisiae cbk1-as DSE1-URA3 strain, 5-FOA growth OD615, 2 d; at 50 µM; stronger effect = higher value

COc1ccc(S(=O)(=O)NCCN2CCOCC2)c2ccccc12
inactive: growth inhibition [1] -1.53% | growth inhibition [2] -2.08% | viability increase [3] -1.32% | viability [4] 101% | viability [5] 95.1% | inhibition [6] -0.495% | RAM network inhibition [7] 1.53%

CC1(C)CC(NC(=O)C23CCC(C)(C(=O)C2)C3(C)C)CC(C)(C)N1 (configuration not stated)
inactive: growth inhibition [1] -4.15% | growth inhibition [2] -6.33% | viability increase [3] -0.11% | viability [4] 96.2% | viability [5] 95.1% | inhibition [6] 2.67% | RAM network inhibition [7] 3.01%

CCc1nnc(NC(=O)CSc2nccn2-c2cccc(C)c2)s1
inactive: growth inhibition [1] -8.43% | growth inhibition [2] 11.6% | viability increase [3] 0.02% | viability [4] 109% | viability [5] 98.1% | inhibition [6] 0.64% | RAM network inhibition [7] 5.11%

CCCCCn1c(NC2CCCCC2)nc2c1c(=O)[nH]c(=O)n2C
inactive: growth inhibition [1] -15.8% | growth inhibition [2] -18.2% | viability increase [3] -3.48% | viability [4] 83.3% | viability [5] 86.1% | inhibition [6] 1.53% | RAM network inhibition [7] -0.84%

C/C(=C1\SC(N2CCOCC2)=NC1=O)c1ccccc1
inactive: growth inhibition [1] -19.6% | growth inhibition [2] -10.6% | viability increase [3] -2.49% | viability [4] 97% | viability [5] 102% | inhibition [6] 0.76% | RAM network inhibition [7] 1.09%

CCOc1ccccc1C(=O)NC1CCN(Cc2nnnn2C2CCCC2)CC1
inactive: growth inhibition [1] -6.12% | growth inhibition [2] -7.94% | viability increase [3] -1.67% | viability [4] 102% | viability [5] 98.9% | inhibition [6] 0.9% | RAM network inhibition [7] 1.76%

CC(=O)C1C(c2ccccc2Cl)NC(=O)NC1(O)C(F)(F)F (configuration not stated)
inactive: growth inhibition [1] -3.3% | growth inhibition [2] -12.1% | viability increase [3] -0.31% | viability [4] 112% | viability [5] 102% | inhibition [6] 1.93% | RAM network inhibition [7] -0.82%

OCCNc1nc(Nc2ccccc2)nc(Nc2ccccc2)n1
inactive: growth inhibition [1] 14% | growth inhibition [2] 4.96% | viability increase [3] -1.23% | viability [4] 95.8% | viability [5] 94% | inhibition [6] -0.245% | RAM network inhibition [7] -1.3%

Cc1ccc(Nc2nc(N3CCOCC3)nc(N3CCOCC3)n2)cc1
inactive: growth inhibition [1] -16.7% | growth inhibition [2] -7.55% | viability increase [3] -2.57% | viability [4] 64.2% | viability [5] 65.7% | inhibition [6] 1.06% | RAM network inhibition [7] 2.07%

CCc1cccc(OCCCCNCCOC)c1
inactive: growth inhibition [1] -2.16% | growth inhibition [2] -11.6% | viability increase [3] -0.86% | viability [4] 89.1% | viability [5] 99.3% | inhibition [6] 2.08% | RAM network inhibition [7] -0.32%

CC1=C(C(=O)OC(C)C)C(c2ccc(Br)s2)NC(=O)N1C (configuration not stated)
inactive: growth inhibition [1] -17% | growth inhibition [2] -22.3% | viability increase [3] 0.85% | viability [4] 70.6% | viability [5] 77% | inhibition [6] 0.54% | RAM network inhibition [7] 2.29%

CC(=O)Nc1ccc(S(=O)(=O)NCCc2cc3c(C)ccc(C)c3[nH]c2=O)cc1
inactive: growth inhibition [1] -10.1% | growth inhibition [2] -6.53% | viability increase [3] -0.47% | viability [4] 98.2% | viability [5] 94.2% | inhibition [6] 1.82% | RAM network inhibition [7] 1.05%

CC(C)n1c(CCCO)nc2ccccc21
inactive: growth inhibition [1] -11.3% | growth inhibition [2] -5.23% | viability increase [3] -1.64% | viability [4] 95.7% | viability [5] 88.1% | inhibition [6] 0.93% | RAM network inhibition [7] 0.19%

O=C(COc1cccc2ccccc12)N1CCN(c2ccccc2)CC1
inactive: growth inhibition [1] -6.48% | growth inhibition [2] -22% | viability increase [3] 1.21% | viability [4] 90.8% | viability [5] 89% | inhibition [6] 2.06% | RAM network inhibition [7] 11.7%

CC1=C(C(=O)Nc2ccccc2C)C(c2ccccc2)NC(=O)N1 (configuration not stated)
inactive: growth inhibition [1] 0.05% | growth inhibition [2] -7.71% | viability increase [3] -1.25% | viability [4] 97.9% | viability [5] 97.9% | inhibition [6] 1.01% | RAM network inhibition [7] 2.69%

CSC1=NCCN1C(=O)C(C)(C)Oc1ccc(Cl)cc1
inactive: growth inhibition [1] 7.64% | growth inhibition [2] 4.49% | viability increase [3] -4.07% | viability [4] 91.2% | viability [5] 84.7% | inhibition [6] 0.3% | RAM network inhibition [7] -0.37%

CC1CCN(c2c(NCc3ccc(C(=O)NCC4COc5ccccc5O4)cc3)c(=O)c2=O)CC1 (configuration not stated)
inactive: growth inhibition [1] 2.94% | growth inhibition [2] 14.3% | viability increase [3] -2.96% | viability [4] 86.2% | viability [5] 96.2% | inhibition [6] 0.785% | RAM network inhibition [7] 4.87%

Cc1ccc(-c2nc(CS(=O)CC(=O)NC3CCC(C)CC3)c(C)o2)cc1 (configuration not stated)
inactive: growth inhibition [1] 2.73% | growth inhibition [2] 11.8% | viability increase [3] 1.29% | viability [4] 84.8% | viability [5] 94.8% | inhibition [6] 0.76% | RAM network inhibition [7] 2.42%

CC(C)CCNC(=O)C1C2C=CC3(CN(Cc4ccccc4Cl)C(=O)C13)O2 (configuration not stated)
inactive: growth inhibition [1] -8.87% | growth inhibition [2] -13.5% | viability increase [3] -3.35% | viability [4] 103% | viability [5] 98.3% | inhibition [6] 0.82% | RAM network inhibition [7] 8.03%

CCCSc1n[nH]c(NC(C)=O)n1
inactive: growth inhibition [1] -9.97% | growth inhibition [2] 7.95% | viability increase [3] -0.65% | viability [4] 98.6% | viability [5] 101% | inhibition [6] 2.27% | RAM network inhibition [7] 2.41%

FC(F)(F)c1nnc2ccc(-n3ccnc3)nn12
inactive: growth inhibition [1] -9.92% | growth inhibition [2] -28.6% | viability increase [3] -1.45% | viability [4] 103% | viability [5] 88.4% | inhibition [6] 0.61% | RAM network inhibition [7] 3.79%

COc1ccc(-c2csc(N3CCN(C(=O)c4ccco4)CC3)n2)cc1
inactive: growth inhibition [1] -13% | growth inhibition [2] 19% | viability increase [3] 2.74% | viability [4] 98.5% | viability [5] 85.1% | inhibition [6] 0.95% | RAM network inhibition [7] 2.04%

c1cn(CCCNc2ncnc3nc[nH]c23)cn1
inactive: growth inhibition [1] -7.59% | growth inhibition [2] -16.1% | viability increase [3] -1.91% | viability [4] 111% | viability [5] 96.2% | inhibition [6] 0.895% | RAM network inhibition [7] 2.98%

O=C(c1ccc(NC2=NC3CS(=O)(=O)CC3S2)cc1)N1CCc2ccccc2C1 (configuration not stated)
inactive: growth inhibition [1] -0.26% | growth inhibition [2] 11.2% | viability increase [3] -0.55% | viability [4] 109% | viability [5] 106% | inhibition [6] 1.67% | RAM network inhibition [7] 5.69%

COc1ccc(C/C(O)=C(\C#N)c2nc3ccccc3[nH]2)cc1OC
inactive: growth inhibition [1] -4.85% | growth inhibition [2] 0.74% | viability increase [3] -1.93% | viability [4] 90.7% | viability [5] 87.7% | inhibition [6] 0.175% | RAM network inhibition [7] 3.13%

COc1ccc(C2CC(=O)c3cnc(NC(=O)c4ccccc4)nc3C2)cc1OC (configuration not stated)
inactive: growth inhibition [1] -3.28% | growth inhibition [2] -0.645% | viability increase [3] -3.55% | viability [4] 105% | viability [5] 96.6% | inhibition [6] 0.895% | RAM network inhibition [7] 5.34%

CCn1c(CCCNC(=O)c2cccs2)nc2ccccc21
inactive: growth inhibition [1] -6.02% | growth inhibition [2] -11.4% | viability increase [3] -2.77% | viability [4] 104% | viability [5] 96.1% | inhibition [6] 2.48% | RAM network inhibition [7] 1.95%

Fc1ccc(CSc2nnc(-c3cccnc3)n2Cc2ccco2)cc1
inactive: growth inhibition [1] 1.42% | growth inhibition [2] 10.1% | viability increase [3] -2.14% | viability [4] 90.8% | viability [5] 99.8% | inhibition [6] 1.94% | RAM network inhibition [7] 2.25%

COc1ccc(OCCSc2ncnc3nc[nH]c23)cc1
inactive: growth inhibition [1] 2.66% | growth inhibition [2] 22.4% | viability increase [3] -3.5% | viability [4] 86.6% | viability [5] 81.3% | inhibition [6] 3.27% | RAM network inhibition [7] 4.46%

c1ccc(N2CCN(C3CCSC3)CC2)cc1 (configuration not stated)
inactive: growth inhibition [1] -20.2% | growth inhibition [2] -15.7% | viability increase [3] 1.11% | viability [4] 96% | viability [5] 94.3% | inhibition [6] 1.05% | RAM network inhibition [7] -1.2%

COc1ccc(NC(=O)N2CCC(c3ccccc3)C2)c(OC)c1 (configuration not stated)
inactive: growth inhibition [1] -3.06% | growth inhibition [2] 9.96% | viability increase [3] 1.59% | viability [4] 90.9% | viability [5] 90.2% | inhibition [6] 0.67% | RAM network inhibition [7] -1.49%

Cc1csc2nc(CNS(=O)(=O)c3ccc4c(c3)CCCC4)cn12
inactive: growth inhibition [1] -17.5% | growth inhibition [2] 0.8% | viability increase [3] -0.44% | viability [4] 101% | viability [5] 93.2% | inhibition [6] 1.17% | RAM network inhibition [7] 0.48%

COC(=O)c1cc(OC)c(OC)cc1N=CC1=C(O)CC(C)(C)CC1=O
inactive: growth inhibition [1] -14.9% | growth inhibition [2] -8.12% | viability increase [3] -0.98% | viability [4] 99.5% | viability [5] 94.1% | inhibition [6] 1.6% | RAM network inhibition [7] 3.12%

CCOc1ccc(-n2c(Cc3cc(=O)[nH]c(=O)[nH]3)nnc2SCc2cccnc2)cc1
inactive: growth inhibition [1] 2.83% | growth inhibition [2] 5.83% | viability increase [3] 1.08% | viability [4] 107% | viability [5] 105% | inhibition [6] 1.84% | RAM network inhibition [7] 0.84%

Cc1ccc2oc(=O)c3cnn(CC(=O)NCCCOC(C)C)c3c2c1
inactive: growth inhibition [1] -9.03% | growth inhibition [2] -7.34% | viability increase [3] -2.72% | viability [4] 106% | viability [5] 94.2% | inhibition [6] 1.87% | RAM network inhibition [7] 8.19%

Cc1ccc(-c2nc(CS(=O)CC(=O)N3CCN(c4ncccn4)CC3)c(C)o2)cc1 (configuration not stated)
inactive: growth inhibition [1] -0.52% | growth inhibition [2] 10.7% | viability increase [3] -2.28% | viability [4] 76.8% | viability [5] 90.2% | inhibition [6] 2.31% | RAM network inhibition [7] 4.78%

Reference: PubChem BioAssay
